Results reported in ChEMBL document CHEMBL1135230, “Synthesis of Sordaricin analogues as potent antifungal agents against Candida albicans” (2002).
In brackets after ≈: the same amount, converted by molar mass.

Columns and labels:
Assay type in all cases: functional
Nakaseomyces glabratus = assay: Tested in vitro for the minimum inhibitory concentration (MIC) against Candida glabrata ATCC 90030
Outline: (§1)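 Broth MIC determined in RPMI1640 at pH 7.0, incubated at 35 °C; MIC taken as the lowest concentration giving 80% inhibition of fungal growth.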

Candida albicans [1] = assay: Tested in vitro for the minimum inhibitory concentration (MIC) against Candida albicans SANK51486; outline: as §1
Candida albicans [2] = assay: Tested in vitro for the minimum inhibitory concentration (MIC) against Candida albicans TIMM3164; outline: as §1
Candida albicans [3] = assay: Tested in vitro for the minimum inhibitory concentration (MIC) against Candida albicans ATCC 24433; outline: as §1
Candida tropicalis = assay: Tested in vitro for the minimum inhibitory concentration (MIC) against Candida tropicalis ATCC750; outline: as §1
Candida albicans [4] = assay: Tested in vitro for the minimum inhibitory concentration (MIC) against Candida albicans ATCC 64550; outline: as §1

Row | Compound | MIC (Nakaseomyces glabratus) | MIC (Candida albicans [1]) | MIC (Candida albicans [2]) | MIC (Candida albicans [3]) | MIC (Candida tropicalis) | MIC (Candida albicans [4])
1 | CC(C)C1=CC2CC3(C=O)[C@@H]4CC[C@@H](C)[C@H]4CC2(CN(C)C2CCCCC2)C13C(=O)O (stereo not given in full) | 8 µg/mL (≈ 18.7 µM) | 8 µg/mL (≈ 18.7 µM) | 16 µg/mL (≈ 37.4 µM) | 8 µg/mL (≈ 18.7 µM) | > 16 µg/mL | 16 µg/mL (≈ 37.4 µM)
2 | CC(C)C1=CC2CC3(C=O)[C@@H]4CC[C@@H](C)[C@H]4CC2(C(=O)NC2CCCCC2)C13C(=O)O (stereo not given in full) | 0.5 µg/mL (≈ 1.17 µM) | > 4 µg/mL | > 4 µg/mL | > 4 µg/mL | > 4 µg/mL | > 4 µg/mL
3 | CC(C)C1=CC2CC3(C=O)[C@@H]4CC[C@@H](C)[C@H]4CC2(CSC2CCCCC2)C13C(=O)O (stereo not given in full) | 0.031 µg/mL (≈ 0.072 µM) | ≤ 0.016 µg/mL | 0.063 µg/mL (≈ 0.146 µM) | 0.031 µg/mL (≈ 0.072 µM) | 2 µg/mL (≈ 4.64 µM) | 0.125 µg/mL (≈ 0.29 µM)
4 | C/C=C/C=C\C(=O)O[C@H]1[C@H](O)[C@H](OCC23C[C@@H]4[C@H](C)CC[C@H]4C4(C=O)CC2C=C(C(C)C)C34C(=O)O)O[C@H](C)[C@H]1OC (stereo not given in full) | > 4 µg/mL | 0.25 µg/mL (≈ 0.426 µM) | 0.5 µg/mL (≈ 0.852 µM) | 0.5 µg/mL (≈ 0.852 µM) | 0.5 µg/mL (≈ 0.852 µM) | 0.5 µg/mL (≈ 0.852 µM)
5 | CC(C)C1=CC2CC3(C=O)[C@@H]4CC[C@@H](C)[C@H]4CC2(CON=C2CCCCC2)C13C(=O)O (stereo not given in full) | 0.063 µg/mL (≈ 0.147 µM) | 0.031 µg/mL (≈ 0.0725 µM) | 0.063 µg/mL (≈ 0.147 µM) | 0.031 µg/mL (≈ 0.0725 µM) | 1 µg/mL (≈ 2.34 µM) | 0.063 µg/mL (≈ 0.147 µM)
6 | CC(C)C1=CC2CC3(C=O)[C@@H]4CC[C@@H](C)[C@H]4CC2(COC2CCCCC2)C13C(=O)O (stereo not given in full) | ≤ 0.063 µg/mL | ≤ 0.063 µg/mL | 0.25 µg/mL (≈ 0.603 µM) | 0.125 µg/mL (≈ 0.302 µM) | 2 µg/mL (≈ 4.82 µM) | 0.25 µg/mL (≈ 0.603 µM)
7 | CC(C)C1=CC2CC3(C=O)[C@@H]4CC[C@@H](C)[C@H]4CC2(/C=N/OC2CCCCC2)C13C(=O)O (stereo not given in full) | 0.125 µg/mL (≈ 0.292 µM) | 0.031 µg/mL (≈ 0.0725 µM) | 0.063 µg/mL (≈ 0.147 µM) | 0.031 µg/mL (≈ 0.0725 µM) | 1 µg/mL (≈ 2.34 µM) | 0.063 µg/mL (≈ 0.147 µM)
8 | CC(C)C1=CC2CC3(C=O)[C@@H]4CC[C@@H](C)[C@H]4CC2(C(=O)OC2CCCCC2)C13C(=O)O (stereo not given in full) | 0.5 µg/mL (≈ 1.17 µM) | ≤ 0.125 µg/mL | 0.25 µg/mL (≈ 0.583 µM) | ≤ 0.125 µg/mL | 4 µg/mL (≈ 9.33 µM) | 0.5 µg/mL (≈ 1.17 µM)
9 | OC(Cn1cncn1)(Cn1cncn1)c1ccc(F)cc1F [FLUCONAZOLE] | > 4 µg/mL | 0.25 µg/mL (≈ 0.816 µM) | > 4 µg/mL | 0.5 µg/mL (≈ 1.63 µM) | 0.5 µg/mL (≈ 1.63 µM) | > 4 µg/mL
10 | CCC(C)n1ncn(-c2ccc(N3CCN(c4ccc(OC[C@H]5CO[C@](Cn6cncn6)(c6ccc(Cl)cc6Cl)O5)cc4)CC3)cc2)c1=O (stereo not given in full) [ITRACONAZOLE] | 1 µg/mL (≈ 1.42 µM) | 0.031 µg/mL (≈ 0.0439 µM) | 0.25 µg/mL (≈ 0.354 µM) | 0.125 µg/mL (≈ 0.177 µM) | 0.5 µg/mL (≈ 0.709 µM) | 1 µg/mL (≈ 1.42 µM)
